Converted amounts (≈) assume the structure as drawn. The source made the active and inactive calls. The rule behind the calls is not given here.
Assays:
Candida albicans [1] = assay: Antifungal activity against Candida albicans after 48 hrs by agar disk diffusion assay; type: functional
In short: (§1)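 Fungal isolates (PSG Hospital, Coimbatore) grown on Sabouraud dextrose agar; agar well diffusion with compounds in DMSO at 0 (control), 25, 50, 75, 100. DMSO negative control, fluconazole ([…]) positive control. Plates held 28 ± 2 °C for 48 h; zone of inhibition diameter recorded in mm.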

Escherichia coli [2] = assay: Antibacterial activity against Escherichia coli after 24 hrs by agar disk diffusion assay; type: functional
In short: (§2)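 Gram-negative clinical isolates (PSG Hospital, Coimbatore) tested by agar well diffusion on nutrient agar. Compounds dissolved in DMSO at 0 (control), 25, 50, 75, 100; DMSO was the negative control and ciprofloxacin ([…]) the positive control. Incubation 37 ± 2 °C for 24 h, then inhibition zone diameter measured in mm.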

Candida albicans [3] = assay: Antifungal activity against Candida albicans at 50 ug/ml after 48 hrs by agar disk diffusion assay; type: functional; conditions: read-out: DIZ; in short: as §1
Enterococcus faecalis [4] = assay: Antibacterial activity against Enterococcus faecalis at 50 ug/ml after 24 hrs by agar disk diffusion assay; type: functional; conditions: read-out: DIZ
In short: (§3)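 Agar well diffusion on nutrient agar against Gram-positive clinical isolates (PSG Hospital, Coimbatore). Compounds in DMSO tested at 0 (control), 25, 50, 75, 100; DMSO as solvent and negative control; ciprofloxacin ([…]) as positive control. Plates incubated 37 ± 2 °C, 24 h; zone of inhibition diameter read in mm.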

Staphylococcus aureus [5] = assay: Antibacterial activity against Staphylococcus aureus after 24 hrs by agar disk diffusion assay; type: functional; in short: as §3
A549 = assay: Cytotoxicity against human A549 cells up to 50 ug/ml after 48 hrs by SRB assay; type: functional, cell-based
In short: (§4)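 Cells in RPMI-1640 with 10% heat-inactivated FBS, 1 mM NaHCO3, 2 mM L-glutamine, 37 °C, 5% CO2; seeded (B16F10 5 × 10⁴ cells/mL, others 1 × 10⁵ cells/mL), 24 h, then compounds in DMSO at 1.56–50 for 48 h, triplicate wells. TCA fixation, SRB staining 30 min, tris extraction, OD 520 nm; IC50 by linear regression, mean ± SD of three independent experiments; cisplatin positive control.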

Aspergillus niger [6] = assay: Antifungal activity against Aspergillus niger after 48 hrs by agar disk diffusion assay; type: functional; in short: as §1
[7] = Cytotoxicity against human SK-MEL-12 cells up to 50 ug/ml after 48 hrs by SRB assay; type: functional, cell-based; in short: as §4
[8] = system: Radical scavenging activity; assay: Antioxidant activity assessed as DPPH radical scavenging activity upto 600 mg/ml after 30 mins by micro plate reader; type: functional
In short: (§5)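 DPPH assay: various compound concentrations brought to volume with ethanol, mixed with 0.1 mM ethanolic DPPH alongside vitamin C standard; shaken 30 min at 24 °C, absorbance read at 517 nm; concentration giving 50% decrease determined.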

Aspergillus niger [9] = assay: Antifungal activity against Aspergillus niger at 50 ug/ml after 48 hrs by agar disk diffusion assay; type: functional; conditions: read-out: DIZ; in short: as §1
Enterococcus faecalis [10] = assay: Antibacterial activity against Enterococcus faecalis after 24 hrs by agar disk diffusion assay; type: functional; in short: as §3
Klebsiella pneumoniae [11] = assay: Antibacterial activity against Klebsiella pneumoniae at 50 ug/ml after 24 hrs by agar disk diffusion assay; type: functional; conditions: read-out: DIZ; in short: as §2
B16-F10 [12] = assay: Cytotoxicity against mouse B16F10 cells after 48 hrs by SRB assay; type: functional, cell-based; conditions: B16-F10, 48 h; in short: as §4
HCT-15 [13] = assay: Cytotoxicity against human HCT15 cells after 48 hrs by SRB assay; type: functional, cell-based; conditions: HCT-15, 48 h; in short: as §4
Klebsiella pneumoniae [14] = assay: Antibacterial activity against Klebsiella pneumoniae after 24 hrs by agar disk diffusion assay; type: functional; in short: as §2
Staphylococcus aureus [15] = assay: Antibacterial activity against Staphylococcus aureus at 50 ug/ml after 24 hrs by agar disk diffusion assay; type: functional; conditions: read-out: DIZ; in short: as §3
Escherichia coli [16] = assay: Antibacterial activity against Escherichia coli at 50 ug/ml after 24 hrs by agar disk diffusion assay; type: functional; conditions: read-out: DIZ; in short: as §2
SK-OV-3 = assay: Cytotoxicity against human SKOV3 cells up to 50 ug/ml after 48 hrs by SRB assay; type: functional, cell-based; in short: as §4
B16-F10 [17] = assay: Cytotoxicity against mouse B16F10 cells up to 50 ug/ml after 48 hrs by SRB assay; type: functional, cell-based; in short: as §4
Candida albicans [18] = assay: Antifungal activity against Candida albicans at 100 ug/ml after 48 hrs by agar disk diffusion assay; type: functional; conditions: read-out: DIZ; in short: as §1
Staphylococcus aureus [19] = assay: Antibacterial activity against Staphylococcus aureus at 100 ug/ml after 24 hrs by agar disk diffusion assay; type: functional; conditions: read-out: DIZ; in short: as §3
[20] = system: Radical scavenging activity; assay: Antioxidant activity assessed as DPPH radical scavenging activity after 30 mins by micro plate reader; type: functional; in short: as §5
Escherichia coli [21] = assay: Antibacterial activity against Escherichia coli at 100 ug/ml after 24 hrs by agar disk diffusion assay; type: functional; conditions: read-out: DIZ; in short: as §2
HCT-15 [22] = assay: Cytotoxicity against human HCT15 cells up to 50 ug/ml after 48 hrs by SRB assay; type: functional, cell-based; in short: as §4
Aspergillus niger [23] = assay: Antifungal activity against Aspergillus niger at 100 ug/ml after 48 hrs by agar disk diffusion assay; type: functional; conditions: read-out: DIZ; in short: as §1
Enterococcus faecalis [24] = assay: Antibacterial activity against Enterococcus faecalis at 100 ug/ml after 24 hrs by agar disk diffusion assay; type: functional; conditions: read-out: DIZ; in short: as §3
Klebsiella pneumoniae [25] = assay: Antibacterial activity against Klebsiella pneumoniae at 100 ug/ml after 24 hrs by agar disk diffusion assay; type: functional; conditions: read-out: DIZ; in short: as §2
Aspergillus niger [26] = assay: Antifungal activity against Aspergillus niger at 30 ug/ml after 48 hrs by agar disk diffusion assay; type: functional; conditions: read-out: DIZ
In short: (§6)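 Agar well diffusion on Sabouraud dextrose agar; fungal strains obtained from a hospital. Compounds dissolved in DMSO, with DMSO as negative control and fluconazole ([…]) as positive control. Plates incubated at 28 ± 2 °C for 48 h. Activity taken as the diameter of the inhibition zone, in mm.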

Candida albicans [27] = assay: Antifungal activity against Candida albicans AT 30 ug/ml after 48 hrs by agar disk diffusion assay; type: functional; conditions: read-out: DIZ; in short: as §6
Escherichia coli [28] = assay: Antibacterial activity against Escherichia coli at 30 ug/ml after 24 hrs by agar disk diffusion assay; conditions: read-out: DIZ
Enterococcus faecalis [29] = assay: Antibacterial activity against Enterococcus faecalis at 30 ug/ml after 24 hrs by agar disk diffusion assay; conditions: read-out: DIZ
Klebsiella pneumoniae [30] = assay: Antibacterial activity against Klebsiella pneumoniae at 30 ug/ml after 24 hrs by agar disk diffusion assay; conditions: read-out: DIZ
Staphylococcus aureus [31] = assay: Antibacterial activity against Staphylococcus aureus at 30 ug/ml after 24 hrs by agar disk diffusion assay; conditions: read-out: DIZ

SMILES | MIC (Candida albicans [1]) [µg/mL] | MIC (Escherichia coli [2]) [µg/mL] | MIC (Staphylococcus aureus [5]) [µg/mL] | IC50 (A549) | MIC (Aspergillus niger [6]) [µg/mL] | IC50 [7] | MIC (Enterococcus faecalis [10]) [µg/mL] | MIC (Klebsiella pneumoniae [14]) [µg/mL] | IC50 (SK-OV-3) | also measured
Cc1ccc2[nH]c3c(c2c1)CCc1c-3nc(N)c(C#N)c1-c1ccc(N(C)C)cc1 | > 100 | 50 (≈ 127 µM) | 50 (≈ 127 µM) | Not Active | > 100 | Not Active | 50 (≈ 127 µM) | 50 (≈ 127 µM) | Not Active | zone of inhibition at 50 µg/mL (Candida albicans [3]): 9 mm; zone of inhibition at 50 µg/mL (Enterococcus faecalis [4]): 19 mm; Activity [8]: inactive; zone of inhibition at 50 µg/mL (Aspergillus niger [9]): 5 mm; zone of inhibition at 50 µg/mL (Klebsiella pneumoniae [11]): 18 mm; IC50 (B16-F10 [12]): 34.6 µg/mL (≈ 87.9 µM); IC50 (HCT-15 [13]): 43.5 µg/mL (≈ 111 µM); zone of inhibition at 50 µg/mL (Staphylococcus aureus [15]): 17 mm; zone of inhibition at 50 µg/mL (Escherichia coli [16]): 17 mm
CCOC(=O)c1c(N)nc2c(c1-c1ccccc1)CCc1c-2[nH]c2ccc(C)cc12 | > 100 | 100 (≈ 252 µM) | 100 (≈ 252 µM) | Not Active | > 100 | Not Active | 100 (≈ 252 µM) | 100 (≈ 252 µM) | Not Active | IC50 (B16-F10 [17]): Not Active; zone of inhibition at 100 µg/mL (Candida albicans [18]): 2 mm; zone of inhibition at 100 µg/mL (Staphylococcus aureus [19]): 14 mm; IC50 [20]: 300.84 µg/mL (≈ 757 µM); zone of inhibition at 100 µg/mL (Escherichia coli [21]): 13 mm; IC50 (HCT-15 [22]): Not Active; zone of inhibition at 100 µg/mL (Aspergillus niger [23]): 4 mm; zone of inhibition at 100 µg/mL (Enterococcus faecalis [24]): 15 mm; zone of inhibition at 100 µg/mL (Klebsiella pneumoniae [25]): 16 mm
OC(Cn1cncn1)(Cn1cncn1)c1ccc(F)cc1F [FLUCONAZOLE] | 12.5 (≈ 40.8 µM) |  |  |  | 12.5 (≈ 40.8 µM) |  |  |  |  | zone of inhibition at 30 µg/mL (Aspergillus niger [26]): 19 mm; zone of inhibition at 30 µg/mL (Candida albicans [27]): 22 mm
O=C(O)c1cn(C2CC2)c2cc(N3CCNCC3)c(F)cc2c1=O [CIPROFLOXACIN] |  | 12.5 (≈ 37.7 µM) | 12.5 (≈ 37.7 µM) |  |  |  | 12.5 (≈ 37.7 µM) | 12.5 (≈ 37.7 µM) |  | zone of inhibition at 30 µg/mL (Escherichia coli [28]): 27 mm; zone of inhibition at 30 µg/mL (Enterococcus faecalis [29]): 29 mm; zone of inhibition at 30 µg/mL (Klebsiella pneumoniae [30]): 30 mm; zone of inhibition at 30 µg/mL (Staphylococcus aureus [31]): 28 mm
